ZTA DNA inh: blocks Epstein-Barr virus ZTA, an EBNA-1 counter-screen; P03206; ZTA-DNA binding, fluorescence polarization; inhibition, % at 11 µM; 320,000 tested, 0.15% active; AID 2234; in the data active = inhibition above about 33%
Target sequence (P03206 whole entry, looked up): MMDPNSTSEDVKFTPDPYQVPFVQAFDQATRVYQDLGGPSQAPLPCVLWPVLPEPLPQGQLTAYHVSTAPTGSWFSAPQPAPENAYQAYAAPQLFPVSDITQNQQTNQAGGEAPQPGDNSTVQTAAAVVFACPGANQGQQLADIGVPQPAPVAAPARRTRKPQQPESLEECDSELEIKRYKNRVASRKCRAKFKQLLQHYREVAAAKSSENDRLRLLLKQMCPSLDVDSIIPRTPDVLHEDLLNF
HCV NS3 hel inh: inhibitors of Hepatitis C virus NS3 helicase. NS3 helicase DNA unwinding, Cy5 molecular beacon fluorescence. inhibition, % at 10.9 µM. 290,000 tested, 0.56% active. AID 1800;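 active = inhibition above the mean of all tested compounds plus 3 SD, set per campaign, cut at about 35% in these data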
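System: Hepatitis C virus NS3 helicase domain fragment enzyme | Reagent: Annealed dual-labelled DNA beacon duplex, ATP-started | Compound dosing: 10.9 µM single point, 0.8% DMSO | Incubation: 1 h reaction at 25 °C, ATP-initiated | Technique: Cy5 fluorescence | Evaluation: Percent inhibition from t60/t0 fluorescence ratio | Benchmarks: Low DMSO, high thioflavine S at 110 µM | Replication: Singlicate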
ALR inh: human ALR oxidase inhibition via reduced H2O2; P55789; purified ALR, DTT oxidation, H2O2 HRP-luminol luminescence; inhibition, % (concentration not given with the values); 290,000 tested, 3.8% active;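 active = mean replicate inhibition above about 79%, with every replicate also reaching it, limit read from the data; inconclusive = only one of the two criteria met; inactive = mean below limit and not every replicate reaching it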
Target sequence (P55789 whole entry, looked up): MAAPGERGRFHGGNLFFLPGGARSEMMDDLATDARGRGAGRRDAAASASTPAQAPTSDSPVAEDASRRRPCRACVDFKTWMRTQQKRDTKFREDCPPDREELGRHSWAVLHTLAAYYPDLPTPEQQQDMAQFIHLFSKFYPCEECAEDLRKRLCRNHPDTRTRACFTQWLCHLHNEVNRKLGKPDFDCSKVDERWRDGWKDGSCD
PfM18AAP inh: blocks P. falciparum M18 aspartyl aminopeptidase; recombinant PfM18AAP, H-Glu-NHMec fluorogenic cleavage; inhibition, % at 7.35 µM; 290,000 tested, 1.2% active;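 active = inhibition above the campaign mean inhibition over all tested compounds plus 3 SD, cut at about 28% in these data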
HCV core dimer: blocks dimerization of HCV core protein | 300,000 tested, 0.33% active | inhibition, % at 5 µM | TR-FRET GST/Flag-core106 dimerization, 1536-well | AID 1899;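 active = inhibition above the mean of all tested compounds plus 3 SD, set per screening campaign, cut at about 45% in these data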
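Material: Tagged HCV core106 pair (GST and Flag) | Amount: GST-core106 13.5 nM, Flag-core106 17 nM | Medium: KF-containing HEPES buffer, pH 7.45, DTT, CHAPS, BSA | Reagent: Eu donor and XL665 acceptor anti-tag antibodies | Schedule: 4 h at 22.5 °C | Technique: Time-resolved FRET, ex 340 nm, em 617 and 671 nm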
EBNA-1 inhibitor: blocks EBNA-1 binding to DNA. EBNA-1 DNA binding, fluorescence polarization. inhibition, % at 14.8 µM. 300,000 tested, 0.34% active. AID 1950; in the data active = inhibition above about 28%
Numbers stand for hits; i = inactive; ? = inconclusive; nt = not tested or not shown. Rows were chosen to be rich in hits. Some 5.2% of all compounds tested hit in one or more screens of this group.

SMILES	ZTA DNA inh	HCV NS3 hel inh	ALR inh	PfM18AAP inh	HCV core dimer	EBNA-1 inhibitor
O=C(CSC1=NC(=O)C(c2ccccc2)C(=O)N1)Nc1ccccc1[N+](=O)[O-] (centres undefined)	i	i	95	i	i	i
CCC(c1nnnn1Cc1ccccc1)N1CCN(c2ccc(OC)cc2)CC1 (centres undefined)	i	i	96.1	i	i	i
CC(=O)Nc1ccc(SCC(=O)N2CCN(S(=O)(=O)c3ccccc3)CC2)cc1	i	i	98	i	i	i
COc1cc(-c2nnc(SCC(=O)N3c4ccccc4Sc4ccccc43)o2)cc(OC)c1OC	i	i	i	i	i	i
N/C(=N\OC(=O)c1ccc2c(c1)OCO2)c1cccc([N+](=O)[O-])c1	i	i	i	i	i	i
C=CCn1c(N/N=C/c2ccc(O)cc2)nc2ccccc2c1=O	i	i	i	i	i	i
COc1ccc(/C=C/C(=O)OC(C)C(=O)c2ccccc2)cc1OC (centres undefined)	i	nt	i	nt	i	i
Oc1ccc(Cc2ccc(Cl)cc2)c(O)c1	i	i	96.5	i	i	i
CC(=O)Nc1ccc(NC(=O)CSc2nnc(NC(=O)c3cccc(F)c3)s2)cc1	i	i	i	i	i	i
Cc1cc(C(=O)Nc2ccc(S(=O)(=O)Nc3onc(C)c3C)cc2)cs1	i	i	97	i	i	i
COC(=O)c1ccc(NC(=O)c2cccc(Cl)c2)o1	i	i	92.8	i	i	i
C=CCN1C(=O)C2(NNc3ccccc3O2)c2ccccc21 (centres undefined)	i	i	i	31	i	i
O=C(CSc1c2c(nc3cc(Cl)ccc13)CCCC2)NCc1ccco1	i	i	nt	i	i	i
NS(=O)(=O)c1ccc(CNS(=O)(=O)c2cccc3nonc23)cc1	i	i	i	i	i	i
S=c1[nH]nc(CSc2nc3ccccc3s2)o1	i	i	99	i	i	i
CC(=O)c1ccc(NC(=O)CSc2nnc(Cn3cnc4ccccc43)o2)cc1	i	i	97	i	i	i
COc1ccc2oc(C(=O)NCCN3CCOCC3)c(C)c2c1OC	i	i	i	i	i	i
c1ccc(CN(CC2=NCCN2)c2ccccc2)cc1	i	i	i	i	i	i
Cn1nnnc1SCC(=O)Nc1ccccc1[N+](=O)[O-]	i	i	nt	i	i	i
CCCCc1ccc(NC(=O)CSc2nc(=O)n(CCN(C)C)c3c2CCC3)cc1	i	nt	98	nt	i	i
C/C(=N\Nc1cccc2cccnc12)c1ccc[nH]1	i	i	96	i	i	i
O=C(CSc1ccc(F)cc1)N1CCN(S(=O)(=O)c2ccccc2)CC1	i	i	nt	i	i	i
COc1ccc(-c2nc(CS(=O)CC(=O)NC3CCCCC3C)c(C)o2)cc1OC (centres undefined)	i	i	99	i	i	i
O=C(CCC(=O)N1CCc2ccccc2C1)NCCc1ccc(Cl)cc1	i	i	i	i	i	i
CSCCC(NC(=O)COc1ccccc1)C(=O)N(C)Cc1ccc(Cl)cc1Cl (centres undefined)	i	nt	i	nt	nt	nt
SMILES	ZTA DNA inh	HCV NS3 hel inh	ALR inh	PfM18AAP inh	HCV core dimer	EBNA-1 inhibitor
COc1ccc(NC(=O)CSc2nc(=O)n(CCN(C)C)c3c2CCCC3)cc1	i	nt	i	nt	i	i
Clc1ccc(CNc2ccc(CNc3ncn[nH]3)cc2)cc1	i	i	i	37	i	i
CCC(C)C1Nc2ccc(C(=O)NCCc3ccc(OC)c(OC)c3)cc2NC1=O (centres undefined)	i	i	i	i	i	i
Clc1ccc(CN=C2Nc3ccccc3CS2)cc1	i	i	i	i	i	i
COc1cccc(CC(=O)Nc2ccccc2N2CCCC2)c1	i	i	98	i	i	i
C/C(O)=C(/C#N)c1nc2ccccc2[nH]1	i	i	i	i	i	i
Cc1ccc(/C=C2/C(=N)N3N=C(CC(=O)N4CCCC4)SC3=NC2=O)cc1	i	i	97	i	i	i
Cc1cc(C2=NNC(=NC3CCCCC3)SC2)c(C)n1-c1c(C)n(C)n(-c2ccccc2)c1=O	i	i	i	i	65	i
Cc1[nH]n(-c2ccccc2)c(=O)c1C(C[N+](=O)[O-])c1ccc(F)cc1 (centres undefined)	i	i	nt	30	i	i
COCCn1nnnc1CN(Cc1cccnc1)Cc1cc2cc(OC)ccc2[nH]c1=O	nt	i	nt	29.0	nt	nt
COc1ccc(C(=O)NCC(=O)OCC(=O)NCc2ccc3c(c2)OCO3)cc1	nt	nt	i	nt	nt	nt

Compound activity deposited in PubChem by several laboratories.
